From PubChem BioAssay
Shown are actives, neighbours in structure and some others; about 2.2% of the full set was active somewhere.
HKDC1 inh – HKDC1 (human) hexokinase inhibition; recombinant HKDC1, G6PDH/diaphorase resazurin coupled fluorescence; inhibition, % at 20 µM; Q2TB90; 340,000 tested, 0.16% active;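 active = inhibition above about 35% when tested at 20 µM, limit read from the data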
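Assay system: recombinant HKDC1 hexokinase; detection: coupled resazurin fluorescence, excitation 525 nm, emission 613 nm; benchmarks: DMSO-plus-enzyme-mix negative control, buffer-substituted positive control; compound dosing: single 20 µM dose; schedule: 90 min at room temperature in dark; also added: glucose plus 1 mM ATP as hexokinase substrates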
Exocytosis inh – blocks lytic granule exocytosis. TALL-104 LAMP-1 surface exposure, flow cytometry; cells stimulated with thapsigargin and PMA. inhibition, % at 10 µM. 360,000 tested, 0.66% active. AID 651702;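 active = inhibition above about 55%, limit read from the data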
ABHD5 PLIN5 PPI – inhibitors of human ABHD5-perilipin-5 interaction; Q00G26+Q8WTS1; Split G. princeps luciferase complementation, luminescence, 4 h; inhibition, % at 4 µM; 360,000 tested, 0.78% active; AID 602281;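 active = inhibition above the mean inhibition across every tested compound plus 3 SD, cut at about 22% in these data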
Target sequence (Q00G26 whole entry, looked up): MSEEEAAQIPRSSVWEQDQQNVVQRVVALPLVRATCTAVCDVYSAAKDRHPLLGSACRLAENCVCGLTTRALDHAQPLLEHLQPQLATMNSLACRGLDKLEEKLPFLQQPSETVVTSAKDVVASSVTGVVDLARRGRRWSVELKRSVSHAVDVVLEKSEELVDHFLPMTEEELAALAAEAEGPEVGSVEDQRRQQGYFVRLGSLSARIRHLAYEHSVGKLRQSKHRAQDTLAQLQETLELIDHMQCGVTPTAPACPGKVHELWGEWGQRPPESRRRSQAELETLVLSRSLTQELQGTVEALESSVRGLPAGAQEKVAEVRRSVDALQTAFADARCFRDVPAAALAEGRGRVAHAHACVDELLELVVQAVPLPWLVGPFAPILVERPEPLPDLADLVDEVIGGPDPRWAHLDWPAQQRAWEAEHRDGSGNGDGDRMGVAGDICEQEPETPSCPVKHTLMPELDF
Target sequence (Q8WTS1 whole entry, looked up): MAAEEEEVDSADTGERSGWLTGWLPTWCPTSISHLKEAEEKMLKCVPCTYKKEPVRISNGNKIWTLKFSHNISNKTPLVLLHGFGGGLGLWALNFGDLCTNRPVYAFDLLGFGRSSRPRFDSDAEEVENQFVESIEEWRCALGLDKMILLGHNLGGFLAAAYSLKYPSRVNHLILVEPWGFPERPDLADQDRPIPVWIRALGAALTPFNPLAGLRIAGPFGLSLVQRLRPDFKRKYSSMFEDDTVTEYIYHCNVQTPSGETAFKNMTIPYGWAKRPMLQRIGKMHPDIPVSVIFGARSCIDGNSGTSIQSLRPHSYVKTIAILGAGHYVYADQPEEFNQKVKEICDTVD
PfG6PD inh – PfG6PD (Plasmodium falciparum) enzyme inhibition. PfGluPho enzyme, NADPH resazurin-diaphorase fluorescence. 350,000 tested, 0.78% active. inhibition, % at 20 µM;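 active = inhibition reaching at least a set limit at 20 µM in the primary screen, cut at about 59% in these data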
Exocytosis CP01 – blocks lytic granule exocytosis; shares compounds with Exocytosis inh; TALL-104 cells, LAMP-1 externalization, flow cytometry; stimulated with PMA plus thapsigargin; inhibition, % at 10 µM; 1,500 tested, 11% active; AID 651954; in the data active = inhibition above about 60%
Of the large screens only hits and unclear results are named; the others gave an inactive call (follow-up assays come after a bar, where shown); ! = not active in a repeat.

CCOc1ccc(N2CC(C(=O)Nc3ccccc3C(=O)N3CCOCC3)CC2=O)cc1 (stereo not given)	none
O=C(NCCN1CCN(C(=O)c2cccc(OC(F)F)c2)CC1)c1cccc(OC(F)F)c1	none
Cc1ccc(C(C)C)c(OCCNCCc2ccccc2)c1	Exocytosis inh 64.3 | Exocytosis CP01 inactive
CCOC(=O)/C(=C\c1ccc(N2CCC(c3ccccc3)=N2)cc1)C(C)=O	none
CCOc1ccc(OCCC(=O)N(CC(C)C)c2c(N)n(Cc3ccccc3)c(=O)[nH]c2=O)cc1	none
O=C1CC2(CCCCCC2)Oc2ccccc21	Exocytosis inh 62.6 | Exocytosis CP01 inactive
CCOc1ccc(S(=O)(=O)N2CCN(C(=O)C3CCC3)CC2)cc1	none
CSC1=NC(C)(C)C=C(/C=C/c2c(Cl)cccc2Cl)N1	none
Cc1ccc(N(CC(=O)NC2CCCCC2)S(=O)(=O)c2cccs2)cc1	none
NC1=NC(c2ccc(Cl)cc2)C(C(=O)c2ccccc2)N1 (stereo not given)	none
CCSc1nc(N)c(C#N)c(-c2ccccc2Cl)c1C#N	none
C[C@]12CCC(=O)CC1=CCC1C3CC=C(C#N)[C@@]3(C)CC[C@@]12O (stereo not given in full)	none
OC(CCN1CCC2CCC(C2)C1)c1ccc(Br)cc1 (stereo not given)	Exocytosis inh 59.0 | Exocytosis CP01 inactive
CN1CCN(c2ccc(S(=O)(=O)N3CCOCC3)cc2)CC1	none
O=[N+]([O-])c1ccc(O)c(/C=N/NC(=S)Nc2ccc(Cl)cc2Cl)c1	Exocytosis inh inconclusive
ON=Cc1ccnc2ccccc12	none (no result: HKDC1 inh)
Cc1ccc(CNc2ccc([N+](=O)[O-])cc2C(N)=O)cc1	none
COc1ccc(S(=O)(=O)c2c(O)cc(C)c(NS(=O)(=O)c3ccccc3)c2C)cc1	Exocytosis inh 69.7 | Exocytosis CP01 inactive
Cc1cc(Nc2cccc(Cl)c2)nc(NCc2ccccc2)n1	Exocytosis inh 70.2, ABHD5 PLIN5 PPI 22.3 | Exocytosis CP01 inactive
O=S(=O)(NCc1ccccc1)c1ccc(Cl)cc1	none
Cc1occc1C(=O)/C(C#N)=C/c1ccc(O)c(Br)c1	none
CCN1CCN(Cc2ccc(NC(=O)c3ccc(C)c(NC(=O)c4ccc5n[nH]nc5c4)c3)cc2C(F)(F)F)CC1	none
O=C(CN1CCN(C(c2ccccc2)c2ccccc2)CC1)N1CCN(c2ccccc2)CC1	Exocytosis inh 71.1 | Exocytosis CP01 inactive
Cc1ccc(C)c(SCC(=O)c2ccc[nH]2)c1	none
C=CC1=C2C=C(C3CC3)N(C3CC3)C=C2C(=O)C(C)(OC(=O)c2ccco2)C1=O (stereo not given)	none
CC(C)NC(=O)N(C)C[C@H]1Oc2c(NC(=O)Nc3ccc(C(F)(F)F)cc3)cccc2C(=O)N([C@H](C)CO)C[C@@H]1C	Exocytosis inh 60.0 | Exocytosis CP01 inactive
CN(C)CCNc1nc2sc3c(c2c(=O)n1Cc1ccccc1)CCCCC3	Exocytosis inh 57.4 | Exocytosis CP01 inactive
Cn1c(SC2CCCCC2=O)nnc1-c1ccccc1F (stereo not given)	none
Nc1ccc(-c2nc3ccc(N)cc3o2)cc1	Exocytosis inh 63.2 | Exocytosis CP01 inactive
Cc1ccc(S(=O)(=O)NC2c3cccc4cccc(c34)C2Sc2nncn2C)cc1 (stereo not given)	none
Cc1cccc(Nc2nc(NCc3ccco3)c3ccccc3n2)c1	none
O=C(CN1CCCc2ccccc21)NCCc1ccc(Cl)cc1	none
Cc1cc(C)c(C#N)c(N2CCN(Cc3ccc4c(c3)OCO4)CC2)n1	none
COCC1CCCN(Cc2cn(Cc3ccccc3)nc2-c2cc3ccccc3o2)C1 (stereo not given)	Exocytosis inh 70.4 | Exocytosis CP01 inactive
CCc1ccc(OCC(=O)Nc2ccc(N3CCN(S(C)(=O)=O)CC3)cc2)cc1	none
COc1ccc(C(C)=O)cc1CSCCC(=O)O	none
COc1cc(Cl)c(C)cc1NC(=O)CC1SC(N2CCOCC2)=NC1=O (stereo not given)	none
Cc1cc(C)n(-c2nc(SCCN(C)C)c3c4c(sc3n2)CCCC4)n1	Exocytosis inh 70.2 | Exocytosis CP01 inactive
CCc1nc2ccc(C(=O)NCCc3ccco3)cc2nc1CC	none
CCOC(=O)c1c(NC(=O)CN2C(=O)C(=O)N(C(C)C)C2=O)sc(C)c1CC	none
COc1ccc(F)cc1CN1CCN(c2ncnc3scc(-c4ccccc4)c23)CC1	Exocytosis inh 70.0 | Exocytosis CP01 inactive
Oc1ccccc1CN1CCCC(N2CCN(c3cccc(C(F)(F)F)c3)CC2)C1 (stereo not given)	Exocytosis inh 68.2 | Exocytosis CP01 inactive
c1ccc(CN2CCN(c3nc(NCc4ccco4)c4ccccc4n3)CC2)cc1	Exocytosis inh 66.6 | Exocytosis CP01 inactive
Cc1ccc(NC(=O)CSc2nc(=O)n(Cc3ccncc3)c3c2CCC3)c(C)c1	Exocytosis inh 58.6 | Exocytosis CP01 inactive
CC(NCCCOc1cccc2ccccc12)c1ccccc1 (stereo not given)	Exocytosis inh 61.0 | Exocytosis CP01 inactive
CC(=O)Nc1ccc2c(c1)Cc1ccc(Cl)cc1-2	none
CCc1nc(C)cn1S(=O)(=O)c1ccc([N+](=O)[O-])cc1	none
O=c1c2c3c(sc2nc(N2CCNCC2)n1CCc1ccccc1)CCCCC3	Exocytosis inh 59.6 | Exocytosis CP01 inactive
COc1cccc(-c2nc(NCc3ccco3)c3ccccc3n2)c1O	none
c1ccc(C(NCCNC(c2ccccc2)c2ccccc2)c2ccccc2)cc1	Exocytosis inh 80.2 | Exocytosis CP01 inactive
O=C(Nc1nnc(/C=C/c2ccccc2)s1)c1ccco1	none
CC1CCN(CC(=O)N2CCN(c3ccccc3)CC2)CC1	none
Cn1ncc2c(Nc3cccc([N+](=O)[O-])c3)ncnc21	none
COc1ccc(CN2CCN(c3ncnc4scc(-c5ccc(F)cc5)c34)CC2)cc1	Exocytosis inh 60.5 | Exocytosis CP01 inactive
COc1cc(CN2CCCC(N3CCN(c4ccccc4C)CC3)C2)cc(Cl)c1O (stereo not given)	Exocytosis inh 57.0 | Exocytosis CP01 inactive
CCCCNc1c(-c2ccc(OC)c(SC3CCCCC3)c2)nc2ccc(C)cn12	Exocytosis inh 86.0! | Exocytosis CP01 77.1
Nc1ccc(C(=O)C(=O)c2ccccc2)cc1	none
O=C(CCN1CCN(c2ccc([N+](=O)[O-])cc2)CC1)c1ccc(Cl)cc1	Exocytosis inh 84.1 | Exocytosis CP01 inactive
COc1cccc(-c2nc(NCc3ccccc3)c3ccccc3n2)c1O	Exocytosis inh 64.5 | Exocytosis CP01 inactive
COc1ccc(-c2cn(CC[C@@H]3CC[C@H](NC(=O)Cc4ccccn4)[C@@H](CO)O3)nn2)cc1	none (no result: HKDC1 inh, PfG6PD inh)
CCOC(=O)COc1ccccc1C(=O)c1cnn(-c2ccccc2)c1	Exocytosis inh 61.7 | Exocytosis CP01 inactive
O=C(NCC1(c2ccccc2)CCCC1)c1ccccc1Br	none
